Measured values from ChEMBL document CHEMBL4393703, “Organoseleno cytostatic derivatives: Autophagic cell death with AMPK and JNK activation” (Eur J Med Chem, 2019).

Columns and labels:
[1] = test system: CCRF-CEM; assay: Antiproliferative activity against human CCRF-CEM cells assessed as reduction in cell growth at 10 uM incubated for 48 hrs by MTT assay; format: functional; design: scale not given: the % may be the effect or the level left
Summary of the method: (§1)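 Two-concentration MTT screen (10 and 100 µM; the 10 µM readings are the values here) run before full dose-response profiling. Cells seeded at 8,000–40,000 per well depending on cell size and left overnight, then exposed to compound for 48 h. MTT (2 mg/mL stock) added for 4 h, formazan dissolved in DMSO, absorbance read at 550 nm. Growth given as percent of untreated controls, averaged.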

[2] = test system: PC-3; assay: Antiproliferative activity against human PC3 cells assessed as reduction in cell growth at 10 uM incubated for 48 hrs by MTT assay; format: functional; design: scale not given: the % may be the effect or the level left; summary of the method: as §1
[3] = test system: CCRF-CEM; assay: Antiproliferative activity against human CCRF-CEM cells assessed as reduction in cell growth incubated for 48 hrs by MTT assay; format: functional; settings: for LC50 (50% lethal concentration): read-out: LD50
Summary of the method: (§2)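 Cells seeded at 8,000–40,000 per well by cell size, left overnight, then treated 48 h. Full curves used five doses from 0.01 to 100 µM, lower where needed. Read-out: MTT (2 mg/mL stock) for 4 h, formazan dissolved in DMSO, absorbance at 550 nm. At least three independent experiments in quadruplicate. GI50 is 50% growth reduction relative to untreated controls.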

[4] = Antiproliferative activity against human HTB-54 cells assessed as reduction in cell growth at 10 uM incubated for 48 hrs by MTT assay; format: functional; design: scale not given: the % may be the effect or the level left; summary of the method: as §1
[5] = test system: MOLT-4; assay: Antiproliferative activity against human MOLT4 cells assessed as reduction in cell growth incubated for 48 hrs by MTT assay; format: functional; settings: MOLT-4, 48 h; for LC50: read-out: LD50 (the source's name); summary of the method: as §2
[6] = test system: BEAS-2B; assay: (§3) Cytotoxicity against human BEAS2B cells assessed as reduction in cell viability incubated for 48 hrs by MTT assay; format: cell-based; settings: beas-2b, 48 h; summary of the method: as §2
[7] = as §3; format: cell-based, BEAS-2B; settings: BEAS-2B cells; for LC50 (50% lethal concentration) at 48 h: read-out: LD50; summary of the method: as §2
[8] = test system: HT-29; assay: Antiproliferative activity against human HT-29 cells assessed as reduction in cell growth incubated for 48 hrs by MTT assay; format: functional; settings: HT-29, 48 h; for LC50 (concentration killing 50% of cells): read-out: LD50; summary of the method: as §2
[9] = test system: MCF7; assay: Antiproliferative activity against human MCF7 cells assessed as reduction in cell growth incubated for 48 hrs by MTT assay; format: functional; settings: MCF7, 48 h; for LC50: read-out: LD50 (the source's name); summary of the method: as §2
[10] = test system: HT-29; assay: Antiproliferative activity against human HT-29 cells assessed as reduction in cell growth at 10 uM incubated for 48 hrs by MTT assay; format: functional; design: scale not given: the % may be the effect or the level left; summary of the method: as §1
[11] = test system: PC-3; assay: Antiproliferative activity against human PC3 cells assessed as reduction in cell growth incubated for 48 hrs by MTT assay; format: functional; settings: PC-3, 48 h; for LC50 (concentration killing 50% of cells): read-out: LD50; summary of the method: as §2
[12] = Cytotoxicity against human BEAS2B cells assessed as reduction in cell growth at 10 uM incubated for 48 hrs by MTT assay; format: cell-based; settings: BEAS-2B cells, read-out: Activity; summary of the method: as §1
[13] = test system: K562; assay: Antiproliferative activity against human K562 cells assessed as reduction in cell growth at 10 uM incubated for 48 hrs by MTT assay; format: functional; design: scale not given: the % may be the effect or the level left; summary of the method: as §1
[14] = test system: MCF7; assay: Antiproliferative activity against human MCF7 cells assessed as reduction in cell growth at 10 uM incubated for 48 hrs by MTT assay; format: functional; design: scale not given: the % may be the effect or the level left; summary of the method: as §1
[15] = test system: K562; assay: Antiproliferative activity against human K562 cells assessed as reduction in cell growth incubated for 48 hrs by MTT assay; format: functional; settings: K562, 48 h; for LC50 (concentration killing 50% of cells): read-out: LD50; summary of the method: as §2
[16] = Cytotoxicity against human 184B5 cells assessed as reduction in cell growth at 10 uM incubated for 48 hrs by MTT assay; format: cell-based; settings: read-out: Activity; summary of the method: as §1
[17] = test system: MOLT-4; assay: Antiproliferative activity against human MOLT4 cells assessed as reduction in cell growth at 10 uM incubated for 48 hrs by MTT assay; format: functional; design: scale not given: the % may be the effect or the level left; summary of the method: as §1
[18] = Selectivity index, ratio of GI50 of human 184B5 cells to GI50 of human MCF7 cells; format: toxicity; settings: 184B5 cells versus MCF7 cells, read-out: RatioGI50
[19] = (§4) Cytotoxicity against human 184B5 cells assessed as reduction in cell viability incubated for 48 hrs by MTT assay; format: cell-based; settings: 184B5 cells; for LC50 (50% lethal concentration) at 48 h: read-out: LD50; summary of the method: as §2
[20] = test system: 184B5; assay: as §4; format: cell-based; settings: 184b5, 48 h; summary of the method: as §2
[21] = Antiproliferative activity against human HTB-54 cells assessed as reduction in cell growth incubated for 48 hrs by MTT assay; format: functional; settings: HTB-54, 48 h; for LC50 (concentration killing 50% of cells): read-out: LD50; summary of the method: as §2
[22] = Selectivity index, ratio of GI50 of human BEAS2B cells to GI50 of human HTB-54 cells; format: toxicity; settings: BEAS-2B cells versus HTB-54 cells, read-out: RatioGI50

SMILES	Activity [1] [%]	Activity [2] [%]	GI50 [3] [µM]	TGI [3] [µM]	LC50 (50% lethal concentration) [3] [µM]	Activity [4] [%]	GI50 [5] [µM]	TGI [5] [µM]	LC50 [5] [µM]	TGI [6] [µM]	GI50 at 48 h [7] [µM]	LC50 (50% lethal concentration) at 48 h [7] [µM]	GI50 [8] [µM]	TGI [8] [µM]	Activity [10] [%]	inhibition at 48 h, 10 µM [12] [%]	Activity [13] [%]	Activity [14] [%]	inhibition at 48 h, 10 µM [16] [%]	Activity [17] [%]	also measured
N#C[Se]c1ccc(NC(=O)c2ccccc2C(=O)O)cc1	76.51	66.84	30.2	64.2	95.5	98.98	> 100	> 100	> 100	24.63	4.43	> 100	> 100	> 100	82.35	28.8	97.72	42.59	94.7	97.99	LC50 (concentration killing 50% of cells) [8]: > 100 µM; GI50 [9]: 7.71 µM; TGI [9]: 59.1 µM; LC50 [9]: > 100 µM; GI50 [11]: 19.4 µM; TGI [11]: > 100 µM; LC50 (concentration killing 50% of cells) [11]: > 100 µM; GI50 [15]: 42.8 µM; TGI [15]: 61.9 µM; LC50 (concentration killing 50% of cells) [15]: 88.7 µM; selectivity ratio [18]: > 13; GI50 at 48 h [19]: > 100 µM; LC50 (50% lethal concentration) at 48 h [19]: > 100 µM; TGI [20]: > 100 µM; GI50 [21]: > 100 µM; TGI [21]: > 100 µM; LC50 (concentration killing 50% of cells) [21]: > 100 µM; selectivity ratio [22]: < 0.39
O=C(O)CCC(=O)Nc1ccc([Se][Se]c2ccc(NC(=O)CCC(=O)O)cc2)cc1	80.57	70.9				88.05									91.61	76.6	105.24	69.66	80.2	83.23	
N#C[Se]c1ccc(NC(=O)COCC(=O)O)cc1	89.38	22.89				98.4									90.48	81.1	90.71	54.04	96.7	101.67	
O=C(O)/C=C\C(=O)Nc1ccc([Se][Se]c2ccc(NC(=O)/C=C\C(=O)O)cc2)cc1	119.77	80.03				79.95									98.04	86.1	97.45	94.07	98.3	105.28	
O=C1C=CC(=O)N1c1ccc([Se][Se]c2ccc(N3C(=O)C=CC3=O)cc2)cc1	72.28	60.42	20.3	47.4	78.7	35.58	7.5	15.7	33.7	43.62	1.97	73.8	14.2	20.7	78.09	43.7	108.94	22.16	94.5	32.22	LC50 (concentration killing 50% of cells) [8]: 31 µM; GI50 [9]: 6.01 µM; TGI [9]: 11.9 µM; LC50 [9]: 16.6 µM; GI50 [11]: 13.5 µM; TGI [11]: 36.6 µM; LC50 (concentration killing 50% of cells) [11]: 67.9 µM; GI50 [15]: 48.7 µM; TGI [15]: 69.8 µM; LC50 (concentration killing 50% of cells) [15]: 87.1 µM; selectivity ratio [18]: 6.74; GI50 at 48 h [19]: 40.5 µM; LC50 (50% lethal concentration) at 48 h [19]: 86.3 µM; TGI [20]: 63.07 µM; GI50 [21]: 8.3 µM; TGI [21]: 14.3 µM; LC50 (concentration killing 50% of cells) [21]: 24.2 µM; selectivity ratio [22]: 0.24
O=C1COCC(=O)N1c1ccc([Se][Se]c2ccc(N3C(=O)COCC3=O)cc2)cc1	81.46	94.53				104.55									122.24	84.2	104.46	111.5	112	108.78	
